Screening data deposited in PubChem BioAssay by several laboratories.
Compounds with a hit are over-represented: about 2.3% of the library has one in this group of screens.
TRAIL sens C8 – viability loss with TRAIL in NB7+C8 cells, primary screen, TRAIL sensitizer project, cell-based, ATPlite luminescence | inhibition (viability loss, TRAIL sensitization), % at 10 µM | 1% of 360,000 active;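 active = compounds causing at least 50% loss of cell viability in the single-dose screen, relative to plate controls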
STAT1 blocker – STAT1 signaling inhibitors, primary screen, cell-based, HTS, luciferase reporter. NIH 3T3 STAT1-luciferase reporter, IFN-gamma, luminescence. inhibition, % at 5.5 µM. 0.35% of 200,000 active;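 active = inhibition above a set limit, the mean inhibition across all tested compounds plus 3 SD, cut at about 34% in these data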
STAT3 blocker – IL-6 driven STAT3 reporter inhibitors, primary screen, U3A cells, luciferase, luminescence, MLSCN library. IL-6 STAT3-luciferase reporter; host cell line lacks STAT1. inhibition, % at 5.5 µM. 0.89% of 190,000 active. AID 862, 2007;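 active = inhibition above the mean inhibition across all screened compounds plus 3 SD, cut at about 44% in these data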
PPC-1+TRAIL kill – compounds killing PPC-1 cancer cells with TRAIL present, primary screen, TRAIL potentiator project, ATPLite luminescence, uHTS; PPC-1 cells + TRAIL, ATPLite viability luminescence; cell killing (% activity), % at 4 µM or 5 µM; 0.41% of 220,000 active; AID 1443, 2008;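 active = cell killing above 50% in the first pass at 4 µM, then a duplicate retest at 5 µM averaging 50% or more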
HSP90 refold inh – HSP90 inhibitors, primary screen, cell lysate, luminescence. Rabbit reticulocyte lysate, luciferase refolding luminescence, 3 h. inhibition, % at 5.6 µM. 0.91% of 290,000 active;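 active = inhibition above the screen-wide mean plus 3 SD, computed separately per campaign, cut at about 16% in these data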;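 note: inhibitors lower the luminescence because luciferase stays unfolded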
STAT3 activator – IL-6 driven STAT3 reporter potentiators, primary screen, U3A cells, luciferase, luminescence, MLSCN library; IL-6 STAT3-luciferase reporter; 100% = signal with IL-6 EC80 alone; activation (% of control), % at 5.6 µM; 0.91% of 190,000 active;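 active = activation above the screen-wide mean of compound activation plus 3 SD, cut at about 130% in these data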
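Material: STAT1-lacking human U3A cells, STAT3 luciferase reporter | Benchmarks: IL-6-only wells as 100% reference | Probe or stimulus: IL-6 (33 ng/mL) | Timing: Compound 1 h, then IL-6 6 h at 37 °C | Detection: Luminescence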
HSP90 inh confirm – HSP90 inhibitors, confirmation, cell lysate, luminescence. shares compounds with HSP90 refold inh. rabbit reticulocyte lysate, luciferase refolding luminescence, 3 h. inhibition, % at 5.9 µM. 64% of 2,300 active. AID 1846, 2009; in the data active = inhibition above about 18%
luciferase ctr – firefly luciferase inhibitors, HSP90 counter-screen, confirmation, artefact control for HSP90 inhibitor project, biochemical, luminescence, triplicate; shares compounds with HSP90 refold inh; purified native firefly luciferase; inhibition, % at 5.9 µM; 48% of 2,300 active; AID 1847, 2009;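 active = inhibition above the mean inhibition of all tested sample wells plus 3 SD, cut at about 10% in these data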
Target sequence (P08659 whole entry, looked up): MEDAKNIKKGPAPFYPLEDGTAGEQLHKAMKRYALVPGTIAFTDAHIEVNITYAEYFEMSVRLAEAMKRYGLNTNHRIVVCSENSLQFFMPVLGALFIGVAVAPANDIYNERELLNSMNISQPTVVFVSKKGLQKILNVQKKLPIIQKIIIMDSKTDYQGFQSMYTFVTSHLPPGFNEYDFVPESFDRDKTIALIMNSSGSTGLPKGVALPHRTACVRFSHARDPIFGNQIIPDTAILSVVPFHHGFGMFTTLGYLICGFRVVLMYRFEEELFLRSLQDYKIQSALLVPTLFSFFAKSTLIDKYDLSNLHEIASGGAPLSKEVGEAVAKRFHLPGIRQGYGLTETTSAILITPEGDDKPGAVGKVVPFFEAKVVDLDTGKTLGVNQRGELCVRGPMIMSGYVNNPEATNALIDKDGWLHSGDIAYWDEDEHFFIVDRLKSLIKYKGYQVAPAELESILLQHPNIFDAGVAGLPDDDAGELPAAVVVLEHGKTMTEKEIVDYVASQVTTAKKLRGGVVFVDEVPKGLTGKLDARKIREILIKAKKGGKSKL
Numbers stand for hits; i = inactive; nt = not tested or not shown.

SMILES	TRAIL sens C8	STAT1 blocker	STAT3 blocker	PPC-1+TRAIL kill	HSP90 refold inh	STAT3 activator	HSP90 inh confirm	luciferase ctr
Cc1ccc(S(=O)(=O)NC2CCCCC2)cc1	i	nt	nt	nt	nt	nt	nt	nt
COc1ccc(OC)c(Nc2nc(-c3sc(NC(=O)c4ccccc4)nc3C)cs2)c1	nt	i	i	i	27	i	19	i
COCCNS(=O)(=O)c1cc(OC)c(Cl)cc1Cl	nt	i	i	i	17.5	i	i	i
Cc1ccc2cc(/C=N/NC(=O)c3ccc(F)cc3)c(Cl)nc2c1	i	i	i	nt	i	i	nt	nt
CC(=O)N(C)c1ccc(N=NC2C(=O)N(C(N)=S)N=C2C)cc1 (centres undefined)	i	nt	nt	nt	18	nt	18	i
O=C(O)c1cccc(NC(=S)NC(=O)c2ccc3ccccc3c2)c1	i	nt	nt	nt	64	nt	71	49
Cc1cc(O)c(N)c(C)c1Cl	i	i	i	i	43.0	i	80.6	i
C=CCn1c(NC(=O)c2ccccc2Cl)c(C#N)c2nc3ccccc3nc21	i	i	i	i	49	i	i	i
Cc1ccc(C(C)NC(=O)Cc2cccs2)c(C)c1 (centres undefined)	i	nt	nt	nt	30	nt	i	i
COC(=O)C[C@H]1C=C[C@@H](NC(=O)Nc2cccc(OC)c2)[C@@H](CO)O1	i	nt	nt	nt	nt	nt	nt	nt
CC(C)(C)c1ccc(C(=O)Nc2ccc(C=C(C#N)C#N)cc2)cc1	53	i	i	50	39	i	45	i
O=C(O)c1ccc(N/N=C/c2cccc(F)c2)cc1	i	i	i	i	i	i	nt	nt
O=C(Nc1nc2ccccc2s1)c1ccc([N+](=O)[O-])o1	i	nt	nt	nt	i	nt	nt	nt
COc1ccc(C(=O)NCC(=O)N2CCCC(C)C2)cc1OC (centres undefined)	i	i	i	i	i	i	nt	nt
Cc1ccc(NC2=C(Cl)C(=O)c3ccccc3C2=O)cc1	i	i	i	i	i	i	nt	nt
CCOc1ccc(/C=C2\CCc3ccccc3C2=O)cc1	77	nt	nt	i	35	nt	44	73
CCCc1ccc(OCc2ccc(C(=O)N/N=C/c3cccnc3)o2)cc1	i	nt	nt	nt	36	nt	26	i
O=C(O)c1ccc(N/N=C/C(Br)=C/c2ccccc2)cc1	i	nt	nt	i	24	nt	50	35
C=COC(=O)CSc1nc(-c2cccs2)ccc1C#N	i	i	i	i	33	i	i	i
Cc1ccc(C(=O)Nc2nc3ccccc3[nH]2)cc1	93	nt	nt	nt	86	nt	89	85
CC(C)C(=O)N1CCN(c2ccc(NC(=O)c3ccc([N+](=O)[O-])o3)cc2)CC1	i	i	i	i	i	i	nt	nt
CN(C)S(=O)(=O)c1ccc(NC(=O)c2ccncc2)cc1	i	i	i	i	42.2	i	i	i
O=C1N/C(=N\S(=O)(=O)c2ccccc2)S/C1=C\c1cc([N+](=O)[O-])ccc1O	i	nt	nt	nt	53.6	nt	i	i
COc1ccc(CCn2c(O)c(C=Nc3cccc(F)c3)c(=O)[nH]c2=O)cc1OC	i	nt	nt	i	i	nt	nt	nt
OCC1(CCOc2ccccc2)CCN(Cc2ccncc2)CC1	i	nt	nt	nt	i	nt	nt	nt
Cn1cccc1/C=C1\CCc2ccccc2C1=O	61	58	89	i	39	i	64	67
O=C1C2CCc3ccccc3C2N1c1ccccc1 (centres undefined)	i	nt	nt	nt	nt	nt	nt	nt
O=Cc1ccc(-c2ccc(C(=O)O)cc2)o1	i	nt	nt	i	17	nt	i	i
